Screens: PubChem BioAssay, several laboratories
Sampled rows, rich in hits. Any-hit rate of the full collection: about 1.4%.
Rev-erbA mod: modulates human Rev-erb alpha binding to DNA. activity, % at 10 µM. AID 1259318. hit rate 0.79% among 370,000. Rev-erbα–FITC-DNA binding, fluorescence polarization, 90 min;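 active means activity above about 14%, limit read from the data; passing the limit was not always enough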;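 further: 0% = DMSO wells with 35 nM protein and 100% = DMSO wells with 750 nM protein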
PG9 binder: PG9 antibody binding by small molecule; TR-FRET gp120-PG9 antibody binding; inhibition, % at 6.7 µM; hit rate 0.43% among 360,000; AID 624416; in the data active means inhibition above about 8.5%
NR2E3 ag-1: activates human NR2E3 receptor; CHO-S Gal4-NCOR/VP16-NR2E3 two-hybrid, luciferase; Q9Y5X4; inhibition of corepressor binding, % at 3.98 µM; hit rate 0.35% among 360,000;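 active means inhibition above the mean of all tested compounds plus 3 SD, cut at about 70% in these data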;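 further: 0% = DMSO with NR2E3 transfected cells and 100% = cells lacking NR2E3 construct; higher means lower luciferase signal from less NR2E3 corepressor binding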
Target sequence (Q9Y5X4 whole entry, looked up, the tested form may be a part): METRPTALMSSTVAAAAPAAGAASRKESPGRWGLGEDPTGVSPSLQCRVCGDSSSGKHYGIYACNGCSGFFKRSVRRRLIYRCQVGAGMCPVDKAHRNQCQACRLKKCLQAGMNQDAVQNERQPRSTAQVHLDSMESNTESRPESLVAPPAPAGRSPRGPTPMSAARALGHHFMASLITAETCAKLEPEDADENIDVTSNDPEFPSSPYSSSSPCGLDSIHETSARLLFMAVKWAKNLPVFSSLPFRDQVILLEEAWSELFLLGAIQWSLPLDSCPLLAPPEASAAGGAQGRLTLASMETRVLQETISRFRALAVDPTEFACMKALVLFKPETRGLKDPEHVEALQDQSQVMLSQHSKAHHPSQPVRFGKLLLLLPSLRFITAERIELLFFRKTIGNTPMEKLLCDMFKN
NR2E3 ag-2: agonists of human nuclear receptor NR2E3; Q9Y5X4; GST-NR2E3/biotin-RetCOR TR-FRET, 1536-well; inhibition of corepressor binding, % at 4.78 µM; hit rate 0.12% among 320,000; AID 2300;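 active means percent inhibition above the cutoff of mean plus 3 SD of all tested compounds, set per screening campaign, cut at about 20% in these data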;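 further: 0% = DMSO wells and 100% = biotin wells as full block of FRET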
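Material – GST-tagged NR2E3 plus biotinylated RetCOR corepressor · Quantity – NR2E3 fusion 1.35 nM · Times – 5 h incubation at 4 °C · Medium – pH 7.5 Tris-based buffer · Technique – TR-FRET, Eu(K)-anti-GST donor, streptavidin-D2 acceptor, ex 340, em 617/671 nm · Benchmarks – high control biotin, low control 0.6% DMSO · Format – 1536-well plates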
NR2E3 ag confirm: confirmation of human NR2E3 agonists; shares compounds with NR2E3 ag-1; CHO-S mammalian two-hybrid NR2E3-NCOR, luciferase luminescence; inhibition, % at 3.98 µM; hit rate 51% among 2,300;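 active means average inhibition above a cutoff equal to the mean inhibition of all tested compounds plus one SD, cut at about 70% in these data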;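 further: 0% = DMSO in NR2E3 cells and 100% = DMSO in cells lacking NR2E3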
VP16 counter: reduces GAL4-VP16 reporter signal in NR2E3 counterscreen | shares compounds with NR2E3 ag-1 | CHO-S GAL4-VP16 luciferase reporter, luminescence | inhibition, % at 3.98 µM | hit rate 29% among 2,300 | AID 624379;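 active means mean inhibition above a cutoff equal to the average over all tested compounds plus one standard deviation, cut at about 70% in these data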;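 further: luciferase from a UAS reporter driven by GAL4-VP16 transactivation; 0% = DMSO with VP16-transfected cells and 100% = DMSO with cells lacking VP16; higher means less reporter light so more repression of VP16 activity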
* hit, by the source's call; . = no result shown.

SMILES	Rev-erbA mod	PG9 binder	NR2E3 ag-1	NR2E3 ag-2	NR2E3 ag confirm	VP16 counter
Cc1cc(N2C(=O)C(O)=C(C(=O)c3ccco3)C2c2ccc(O)cc2)no1 (centres undefined)	6.7	3.0	-33.5	10.1	.	.
CC(C)C(NC(=O)Cc1ccccc1)C(=O)N1CCN(c2cccc(Cl)c2)CC1 (centres undefined)	-2.4	0.9	62.6	0.2	64.6	41.6
CCN(C(=O)COC(=O)c1ccc2c(c1)OCO2)c1ccccc1	1.2	-3.0	4.5	.	.	.
CC(=O)Oc1c(C)cc(Cl)cc1C(=O)Nc1ccc([N+](=O)[O-])cc1Cl	-1.3	-0.4	82.7*	-1.0	98.9*	72.6*
CN(CC(=O)Nc1ccccc1Cl)C(=O)c1cccc(S(=O)(=O)N2CCN(Cc3ccccc3)CC2)c1	-1.0	-0.3	101.6*	0.8	63.5	46.2
COc1ccccc1CNc1nc(NCc2ccccc2OC)c2sccc2n1	7.0	0.5	75.1*	.	75.0*	57.3
COc1ccc(C(NCC(=O)Nc2c(C)cccc2C)c2ccccc2)cc1 (centres undefined)	3.6	-0.1	-5.0	1.2	.	.
COC(=O)C12OCC34C(CC5C(C)=C(O)C(=O)CC5(C)C3C(O)C1O)OC(=O)C(OC(=O)C=C(C)C)C24 (centres undefined)	2.1	-0.8	103.4*	.	99.5*	98.4*
O=C(COC(=O)CNS(=O)(=O)c1cccc(F)c1)NCCc1ccccc1	1.7	-2.8	-14.9	.	.	.
COc1ccc(S(=O)(=O)Oc2ccc3ccccc3c2)cc1	-2.6	2.0	-87.8	-6.1	.	.
COc1ccc(CNCCc2ccc(Cl)cc2)cc1OCc1ccccc1	.	.	47.9	-1.2	82.3*	71.2*
C=C(C)C1Cc2c(C)nn(-c3cccc4cccnc34)c2C1 (centres undefined)	0.3	0.7	-22.6	1.2	.	.
CCCCN(C)c1c(C)nc2ccc(C(=O)NCCOc3ccc(OC)cc3)cn12	.	.	48.7	.	94.2*	68.5
C(=Nc1ccc(Nc2ccccc2)cc1)c1ccc2ccccc2c1	.	.	-12.7	-12.0	.	.
CCCCc1ccc(S(=O)(=O)NCCc2ccncc2)cc1	-1.1	-1.2	69.8	1.2	72.5*	65.2
COc1cccc(NS(=O)(=O)c2ccc3c(c2)NC(=O)C(C)S3)c1 (centres undefined)	1.5	-1.3	57.8	-3.3	35.7	34.9
COC1=C(OC)C(=O)C(Sc2ccc3ccccc3c2)=CC1=O	0.3	-0.9	84.2*	.	93.5*	61.5
CCCC[C@@H]1C=C(C(=O)O)[C@H](c2ccc(Cl)c(Cl)c2)N1S(=O)(=O)c1ccc(C)cc1	3.6	1.7	85.4*	.	33.0	36.6
O=C1CCC(C(=O)OCc2nnc(-c3ccc(Br)cc3)o2)=NN1	-1.2	-2.6	-38.6	0.7	.	.
COc1ccc(/C(N)=N/OC(=O)CCc2ccccc2)cc1	-1.9	-2.5	-5.2	0.3	.	.
CN(Cc1ccc(OC(F)F)cc1)C(=O)c1cccc(S(=O)(=O)N2CCN(c3ccccc3)CC2)c1	-2.9	-0.8	83.3*	.	85.0*	66.9
CCOC(=O)Cn1nnc2c(sc3nc4c(c(-c5ccc(Cl)cc5)c32)CCC4)c1=O	-2.7	-1.1	-8.9	1.6	.	.
C=C(C)C1CCC2(C(=O)O)CCC3(C)C(CCC4C5(C)C(C=O)C(O)C(C)(C)C5CCC43C)C12 (centres undefined)	-2.3	-1.9	75.7*	0.1	57.0	18.0
COc1ccc(CCN(C)C(=O)Cc2ccc(-c3ccccc3)cc2)cc1OC	-8.9	0.8	84.5*	2.0	85.3*	60.0
Cc1cccc(N2CCN(S(=O)(=O)c3ccc4c(c3)CC(C)N4C(=O)C3CC3)CC2)c1C (centres undefined)	-2.3	-1.8	53.3	-2.2	59.0	54.5
Cc1cc(C(=O)OCc2nnc(-c3ccccc3)o2)c(C)n1-c1ccccc1	-0.7	2.0	68.2	-6.8	57.5	65.4
CCc1ccc(-c2nc(CSCC(=O)NCCCN3CCCC3=O)c(C)o2)cc1	5.1	1.0	71.2*	-0.3	89.7*	63.2
CCN(CC)C(=O)Cc1c(OC)ccc2cc(Br)ccc12	2.6	3.0	-9.2	3.6	.	.
